Measurements from ChEMBL document CHEMBL1124204, “Thiophene systems. 9. Thienopyrimidinedione derivatives as potential antihypertensive agents” (1988).

How the values were obtained:
Rattus norvegicus [1] = assay: Time to peak fall in systolic blood pressure in spontaneously hypertensive rats after oral administration of 1.25 mg/kg of the compound
Rattus norvegicus [2] = assay: Evaluated for blood pressure lowering activity in spontaneously hypertensive rats (maximum change of systolic blood pressure (SBP)) at a dose of 1.25 mg/kg; format: functional, Artery
Summary of the method: (§1)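 Adult male SHR, conscious, restrained in a chamber at 32 °C. SBP measured indirectly by tail cuff with a pneumatic pulse transducer. After baseline, groups of 4–6 received a single oral gavage dose or vehicle (0.5% methylcellulose). SBP was read at 0.5, 1, 2, 3 and 4 h, and the maximum SBP change ± SEM was reported against the vehicle effect.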

Rattus norvegicus [3] = assay: Evaluated for blood pressure lowering activity in spontaneously hypertensive rats (maximum change of systolic blood pressure (SBP)) at a dose of 10 mg/kg; format: functional, Artery
Summary of the method: as §1

Rattus norvegicus [4] = assay: Time to peak fall in systolic blood pressure in spontaneously hypertensive rats after oral administration of 10 mg/kg of the compound
Rattus norvegicus [5] = assay: Time to reach peak blood pressure lowering effect in spontaneously hypertensive rats after oral administration of 2.5 mg/kg of the compound
Rattus norvegicus [6] = assay: Evaluated for blood pressure lowering activity in spontaneously hypertensive rats (maximum change of systolic blood pressure (SBP)) at a dose of 2.5 mg/kg; format: functional, Artery
Summary of the method: as §1

Canis familiaris = assay: Intravenous dose required to produce a 20-fold rightward shift in the phenylephrine dose-response curve in the dog; format: functional, Canis lupus familiaris
Summary of the method: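 Mongrel dogs, anesthetized and bilaterally vagotomized. Mean arterial pressure was recorded via carotid cannula, and drug was given iv through the jugular vein. Phenylephrine dose–response curves were run before and after antagonist. The iv dose (μg/kg) producing a 20-fold rightward shift (DR20) was calculated; n = animals tested.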

Rattus norvegicus [7] = assay: Time to peak fall in systolic blood pressure in spontaneously hypertensive rats after oral administration of 0.5 mg/kg of the compound
Rattus norvegicus [8] = assay: Evaluated for blood pressure lowering activity in spontaneously hypertensive rats (maximum change of systolic blood pressure (SBP)) at a dose of 0.5 mg/kg; format: functional, Artery
Summary of the method: as §1

Rattus norvegicus [9] = assay: Intravenous dose required to produce a 50% inhibition of the phenylephrine pressor response in the spontaneously hypertensive rats; format: functional
Summary of the method: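 Adult male SHR, anesthetized and bilaterally vagotomized. A carotid artery was cannulated for mean arterial pressure and a jugular vein for iv dosing. Phenylephrine pressor responses were measured before and after antagonist. The iv dose (μg/kg) giving 50% inhibition of the pressor response (ED50) was reported with fiducial limits.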

Rattus norvegicus [10] = species: Rattus norvegicus; assay: Peroral dose required to produce a 50 mmHg drop in systolic blood pressure (SBP) in the spontaneously hypertensive rats; format: functional; settings: Artery, po
Summary of the method: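 Adult male SHR, conscious, tail-cuff indirect SBP at 32 °C. Groups of 4–6 were given single oral gavage doses of 0.5–20 mg/kg in 0.5% methylcellulose, with SBP followed over 4 h. The dose giving a 50 mmHg SBP fall (ED50SBP, mg/kg po) was calculated by regression analysis with 95% fiducial limits; n = animals tested.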

Rattus norvegicus [11] = assay: Evaluated for blood pressure lowering activity in the conscious spontaneously hypertensive rats (SHR) (time to peak (h)) at a dose of 2.5 mg/kg; format: functional
Summary of the method: (§2)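 Conscious adult male SHR in restrainers at 32 °C, with tail-cuff and pulse-transducer SBP recording. Groups of 4–6 got a single gavage dose in 0.5% methylcellulose or vehicle alone. SBP was sampled at 0.5, 1, 2, 3 and 4 h post-dose, and the time (h) at which the peak SBP change occurred was recorded.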

Rattus norvegicus [12] = assay: Evaluated for blood pressure lowering activity in spontaneously hypertensive rats (maximum change of systolic blood pressure (SBP)) at a dose of 5 mg/kg; format: functional, Artery
Summary of the method: as §1

Rattus norvegicus [13] = assay: Evaluated for blood pressure lowering activity in the conscious spontaneously hypertensive rats (SHR) (time to peak (h)) at a dose of 5 mg/kg; format: functional
Summary of the method: as §2

Rattus norvegicus [14] = assay: Evaluated for blood pressure lowering activity in the conscious spontaneously hypertensive rats (SHR) (time to peak (h)) at a dose of 10 mg/kg; format: functional
Summary of the method: as §2

Rattus norvegicus [15] = assay: Time to reach peak blood pressure lowering effect in spontaneously hypertensive rats after oral administration of 20 mg/kg of the compound
Rattus norvegicus [16] = assay: Evaluated for blood pressure lowering activity in spontaneously hypertensive rats (maximum change of systolic blood pressure (SBP)) at a dose of 20 mg/kg; format: functional, Artery
Summary of the method: as §1

COc1ccccc1N1CCN(CCn2c(=O)[nH]c3csc(C)c3c2=O)CC1.Cl
Time (Rattus norvegicus [1]): 1 h
Delta SBP (Rattus norvegicus [2]): -66 mmHg

COc1ccccc1N1CCN(CCn2c(=O)[nH]c3scc(C)c3c2=O)CC1.Cl.O
Delta SBP (Rattus norvegicus [3]): -56 mmHg
Time (Rattus norvegicus [4]): 0.5 h

CCOc1ccccc1N1CCN(CCn2c(=O)[nH]c3cscc3c2=O)CC1.Cl
Time (Rattus norvegicus [5]): 2 h
Delta SBP (Rattus norvegicus [6]): -79 mmHg

Cl.O=c1[nH]c2cscc2c(=O)n1CCN1CCN(c2ccc(F)cc2)CC1
Delta SBP (Rattus norvegicus [3]): -68 mmHg
Time (Rattus norvegicus [4]): 0.5 h

Cl.O=c1[nH]c2cscc2c(=O)n1CCN1CCN(c2ccccc2)CC1
Delta SBP (Rattus norvegicus [3]): -76 mmHg
Time (Rattus norvegicus [4]): 0.5 h

COc1ccccc1N1CCN(CCn2c(=O)[nH]c3cscc3c2=O)CC1.Cl
DR20 (Canis familiaris): 3 µg/kg
Time (Rattus norvegicus [7]): 0.5 h
Delta SBP (Rattus norvegicus [8]): -83 mmHg
ED50 (Rattus norvegicus [9]): 0.0017 mg/kg
ED50 (Rattus norvegicus [10]): 0.21 mg/kg

COc1ccccc1N1CCN(CCn2c(=O)[nH]c3sccc3c2=O)CC1
Time (Rattus norvegicus [1]): 0.5 h
DR20 (Canis familiaris): 20 µg/kg
Delta SBP (Rattus norvegicus [2]): -50 mmHg
ED50 (Rattus norvegicus [9]): 0.0154 mg/kg
ED50 (Rattus norvegicus [10]): 1 mg/kg

COc1ccccc1N1CCN(CCn2c(=O)c3sccc3n(C(=O)C(C)(C)C)c2=O)CC1
Time (Rattus norvegicus [11]): 0.5 h
Delta SBP (Rattus norvegicus [6]): -62 mmHg

COc1ccccc1N1CCN(CCn2c(=O)c3cscc3n(C(=O)C(C)(C)C)c2=O)CC1
Delta SBP (Rattus norvegicus [12]): -69 mmHg
Time (Rattus norvegicus [13]): 0.5 h

COc1ccccc1N1CCN(CCCn2c(=O)[nH]c3sccc3c2=O)CC1
Time (Rattus norvegicus [14]): 0.5 h
Delta SBP (Rattus norvegicus [3]): -68 mmHg

COc1ccccc1N1CCN(CCCn2c(=O)[nH]c3ccsc3c2=O)CC1
Delta SBP (Rattus norvegicus [3]): -43 mmHg
Time (Rattus norvegicus [4]): 0.5 h

COc1ccccc1N1CCN(CCn2c(=O)c3sccc3n(C)c2=O)CC1
Time (Rattus norvegicus [1]): 0.5 h
Delta SBP (Rattus norvegicus [2]): -56 mmHg

COc1ccccc1N1CCN(CCn2c(=O)c3cscc3n(C(=O)C(C)C)c2=O)CC1
Delta SBP (Rattus norvegicus [12]): -53 mmHg
Time (Rattus norvegicus [13]): 0.5 h

C#CCn1c(=O)n(CCN2CCN(c3ccccc3OC)CC2)c(=O)c2cscc21
Time (Rattus norvegicus [14]): 1 h
Delta SBP (Rattus norvegicus [3]): -52 mmHg

COc1ccc(N2CCN(CCn3c(=O)[nH]c4sccc4c3=O)CC2)cc1
Delta SBP (Rattus norvegicus [3]): -40 mmHg
Time (Rattus norvegicus [4]): 0.5 h

O=c1[nH]c2cscc2c(=O)n1CCN1CCN(c2ccc(Cl)cc2)CC1
Delta SBP (Rattus norvegicus [3]): -56 mmHg
Time (Rattus norvegicus [4]): 0.5 h

COc1ccccc1N1CCN(CCn2c(=O)[nH]c3sc(C)c(C)c3c2=O)CC1
Time (Rattus norvegicus [15]): 1 h
Delta SBP (Rattus norvegicus [16]): -50 mmHg

Cc1ccccc1N1CCN(CCn2c(=O)[nH]c3cscc3c2=O)CC1
Time (Rattus norvegicus [1]): 0.5 h
Delta SBP (Rattus norvegicus [2]): -36 mmHg

CCOC(=O)CCCn1c(=O)n(CCN2CCN(c3ccccc3OC)CC2)c(=O)c2cscc21
Delta SBP (Rattus norvegicus [3]): -87 mmHg
Time (Rattus norvegicus [4]): 0.5 h

C=CCn1c(=O)n(CCN2CCN(c3ccccc3OC)CC2)c(=O)c2cscc21
Delta SBP (Rattus norvegicus [3]): -50 mmHg
Time (Rattus norvegicus [4]): 1 h

O=c1[nH]c2sccc2c(=O)n1CCN1CCN(c2ccccc2Cl)CC1
Delta SBP (Rattus norvegicus [3]): -43 mmHg
Time (Rattus norvegicus [4]): 2 h

COc1cccc(N2CCN(CCn3c(=O)[nH]c4cscc4c3=O)CC2)c1
Time (Rattus norvegicus [15]): 0.5 h
Delta SBP (Rattus norvegicus [16]): -52 mmHg

CCCCCCCCn1c(=O)n(CCN2CCN(c3ccccc3OC)CC2)c(=O)c2cscc21
Time (Rattus norvegicus [14]): 2 h
Delta SBP (Rattus norvegicus [3]): -54 mmHg

CCOC(=O)CCCCn1c(=O)n(CCN2CCN(c3ccccc3OC)CC2)c(=O)c2sccc21
Time (Rattus norvegicus [5]): 0.5 h
Delta SBP (Rattus norvegicus [6]): -30 mmHg

Cc1ccccc1N1CCN(CCn2c(=O)[nH]c3ccsc3c2=O)CC1
Time (Rattus norvegicus [1]): 1 h
Delta SBP (Rattus norvegicus [2]): -33 mmHg
